Wnt act: activators of Wnt/beta-catenin signaling | Wnt/beta-catenin reporter cell assay, activator, plate reader | activation, % at 9.35 µM | hit rate 1.2% among 300,000; in the data active = activation above about 30%, passing the limit was not always enough; inconclusive = no clear call, values can overlap the other calls;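 note: 0% = neutral control wells and 100% = positive control wells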
MITF act: MITF TRPM1 promoter activation in melanoma cells; SK-MEL-5 TRPM1-promoter luciferase, 24 h; % of positive control, neutral wells = 0; hit rate 0.75% among 300,000; activation, % at 12.5 µM;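 active = mean activation of at least 80% with every replicate also reaching 80%; inconclusive = mean reaches 80% but some replicate falls short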;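 note: 0% = neutral control wells and 100% = parthenolide positive control wells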
PGC1a acetyl inh: lowers PGC1a acetylation signal in U2OS cells; AlphaScreen anti-acetyl-lysine; with virally co-expressed GCN5 acetyltransferase; inhibition, % at 15.6 µM; hit rate 0.17% among 350,000;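 active = every replicate shows inhibition of at least 40%; inconclusive = mean inhibition at least 40% but some replicate below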;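 note: 0% = neutral control wells and 100% = positive control wells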
Cneo AK release: causes C. neoformans cell lysis. adenylate kinase release luminescence, 4 h; normalised: neutral wells 0, clomiphene wells 100. lysis activity, % at 15 µM. hit rate 0.2% among 360,000. AID 651654;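 active = mean lysis activity across replicates of at least 80%, whatever share of replicates individually reach that level; inactive = mean lysis activity below 80%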
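Material: C. neoformans cells; Schedule: 4 h static compound exposure, 37 °C, read 1 h post-reagent; Measured by: adenylate kinase release luminescence; Read-out: signal increase indicating cell lysis; Controls: Clomiphene as positive lysis control.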
* = called active by the depositor; ? = inconclusive; . = not tested or not shown. Most compounds without a hit are left out; they make up all but 1.5% or so of the library.

SMILES	Wnt act	MITF act	PGC1a acetyl inh	Cneo AK release
Cc1ccccc1-c1nc2cc(Cl)ccc2o1	37.9*	?	-1.4	-1.7
CC(C)(C)c1ccc(/C=C/C(=O)N2CCOCC2)cc1	-3.6	53.6	.	.
CCOC(=O)C(C)On1c(-c2ccccc2)nc2ccc([N+](=O)[O-])cc21 (configuration not stated)	.	98.8*	-1.5	.
CC(=O)Nc1ccc(NC(=O)c2ccccc2Br)cc1	-0.4	.	12.4	0.0
Cc1nc(Nc2ccc(C(=O)O)cc2)sc1-c1ccccc1	1.3	-35.0	.	.
COc1ccc(CN(C)C[C@H]2OCCCC[C@@H](C)Oc3ccc(NC(=O)c4ccncc4)cc3C(=O)N([C@@H](C)CO)C[C@H]2C)cc1	.	.	0.6	1.8
CN1C(=O)c2cc(NC(=O)NC3CCCC3)ccc2OC[C@H]2O[C@H](CC(=O)NCC3CC3)CC[C@@H]21	.	.	-3.0	-2.1
O=c1cc(-c2ccccc2)oc2ccc(O)cc12	59.5*	57.1	-3.0	-1.2
COc1ccc(-c2onc(C)c2-c2ccc(C(=O)OC(C)C)o2)c(O)c1	-2.0	-5.4	74.1*	17.3
Cc1ccc(-n2c(C)cc(C(=O)COC(=O)c3c(C)noc3C)c2C)cc1	51.1*	50.2	5.8	-8.7
CO[C@H]1CN(C)C(=O)c2cc(NS(C)(=O)=O)ccc2OC[C@@H](C)N(CC2CCOCC2)C[C@@H]1C	.	.	12.4	8.5
CN(C)c1ccc(Sc2ccc3nc(N)nc(N)c3c2)cc1	-9.4	.	45.8*	-5.0
COc1ccc(S(=O)(=O)Nc2ccc3c(c2)CC(=O)N([C@@H](C)CO)C[C@H](C)[C@@H](CN(C)CC2CCCCC2)O3)cc1	.	.	2.8	-4.9
C[C@@H](NC(=O)C[C@H]1CC[C@@H]2[C@H](COC[C@@H](O)CN2Cc2cc(F)ccc2F)O1)c1ccccc1	.	.	-6.4	1.8
CC(C)C[C@@H](CSc1ccccc1)N1CCN(C)CCC1=O	11.6	12.7	8.4	1.0
CN(C)S(=O)(=O)c1cccc(C(=O)N=C2N=C3C=CC(Cl)=CN3Cc3ccccc32)c1	63.5*	26.1	-2.4	-16.9
COc1ccccc1-c1oc2ccccc2c1-c1ccc2cc[nH]c2c1	-3.3	1.4	-11.2	-1.2
COCC(=O)N1CC2(C1)[C@H](c1ccccc1)[C@@H](CO)N2C(=O)c1ccncc1	.	.	11.0	.
O=C(Nc1ccc(Cl)cc1)Nc1ccc(Cl)c(Cl)c1	1.2	.	.	.
C[C@@H]1CN([C@@H](C)CO)C(=O)c2cccc(NS(=O)(=O)c3cn(C)cn3)c2O[C@H]1CN(C)C(=O)Nc1ccc(C(F)(F)F)cc1	.	.	-6.9	9.8
O=C(NC1CCCCC1)c1ccc([N+](=O)[O-])cc1	-3.1	17.9	7.0	-2.3
COc1ccc(-c2noc(Cc3ccccc3OC)n2)cc1	.	32.4	45.1	-3.5
CC1(C)CC(=O)C(N=Nc2ccc(-c3ccccc3)cc2)=C(O)C1	-0.2	96.0*	-2.5	.
Clc1ccc(-c2nnc(-c3ccccc3)o2)c(Cl)c1	38.8*	.	3.3	-2.4
O=C(Nc1ccccc1)Nc1ccc(F)cc1F	48.4*	72.2	.	.
SMILES	Wnt act	MITF act	PGC1a acetyl inh	Cneo AK release
O=c1nc(-c2ccccc2)c2ccccc2[nH]1	.	-6.4	-1.6	115.6*
CC(C)C(OC(=O)C1=Cc2ccccc2OC1)C(=O)NCC1CCCO1 (configuration not stated)	36.1*	8.5	1.9	-0.3
CNc1ccc2ncc(-c3ccc(OC)c(OC)c3)n2n1	-2.2	.	58.3*	-0.9
Cc1ccc(CNc2ccc3c(c2)ncn3C(C)C)cc1	0.4	88.8*	5.3	.
CC(/C=N/NC(=O)Cc1cccn1C)=C\c1ccccc1	.	50.8	.	.
COc1ccc(CNC(=O)c2cc(-c3cccs3)on2)cc1	0.8	9.8	9.5	-0.1
O=C(Nc1ccc(-c2cnco2)cc1)c1ccc(F)cc1F	38.7*	42.4	-0.7	.
C[C@H]1CN([C@@H](C)CO)C(=O)c2cc(-c3cccc(C#N)c3)cnc2O[C@@H]1CN(C)C(=O)C1CCC1	.	.	6.2	-2.0
CC(C)NC(=O)Nc1cccc2c1O[C@H](CN(C)C(=O)Nc1ccccc1)[C@H](C)CN([C@@H](C)CO)C2=O	.	.	9.8	5.3
Cn1c(NC(=O)c2ccccc2F)c(-c2cccs2)c(=O)c2ccccc21	33.2*	-2.9	.	.

Assay outcomes deposited in PubChem by Broad Institute.
